Measured values reported in ChEMBL document CHEMBL4229352, “Synthesis, antileishmanial activity and mechanism of action studies of novel β-carboline-1,3,5-triazine hybrids” (Eur J Med Chem, 2018).
Calls of active or inactive are those of the source. The rule behind the calls is not given here.

Tested on: Leishmania amazonensis
Experiment: Antileishmanial activity against promastigote forms of Leishmania amazonensis after 72 hrs by XTT/PMS dye based spectrophotometric analysis
Assay type: functional, organism-based
Settings: not given
Summary of the method: (§1)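 Log-phase parasites (promastigotes 48 h, axenic amastigotes 72 h) plated at the printed density with increasing compound concentrations; 72 h at 25 °C (promastigotes) or 32 °C (axenic amastigotes). XTT/PMS (0.5 and 0.3 mg/mL) added in the dark, absorbance at 450 nm after 4 h; IC50 versus negative control by regression. Mean ± SD of at least three independent experiments.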

Compound	IC50
O=C(NCCNc1nc(N2CCOCC2)nc(N2CCOCC2)n1)c1cc2c([nH]c3ccccc32)c(-c2ccccc2)n1	> 100 µM
O=C(NCCNc1nc(Cl)nc(Cl)n1)c1cc2c([nH]c3ccccc32)c(-c2cccc([N+](=O)[O-])c2)n1	5.1 µM
O=C(NCCNc1nc(Cl)nc(Cl)n1)c1cc2c([nH]c3ccccc32)c(-c2ccc(F)cc2)n1	> 100 µM
CN1CCN(c2nc(NCCNC(=O)c3cc4c([nH]c5ccccc54)c(-c4ccccc4)n3)nc(N3CCN(C)CC3)n2)CC1	> 100 µM
O=C(NCCCCCCNc1nc(Cl)nc(Cl)n1)c1cc2c([nH]c3ccccc32)c(-c2ccccc2)n1	> 100 µM
O=C(NNc1nc(Cl)nc(Cl)n1)c1cc2c([nH]c3ccccc32)c(-c2ccc(F)cc2)n1	> 100 µM
O=C(NCCNc1nc(NC2CCCCC2)nc(NC2CCCCC2)n1)c1cc2c([nH]c3ccccc32)c(-c2ccccc2)n1	> 100 µM
CC(C)Nc1nc(NNC(=O)c2cc3c([nH]c4ccccc43)c(-c3ccc(F)cc3)n2)nc(NC(C)C)n1	43.4 µM
CC(C)Nc1nc(NNC(=O)c2cc3c([nH]c4ccccc43)c(-c3ccccc3)n2)nc(NC(C)C)n1	39.7 µM
O=C(NCCNc1nc(NCc2ccccc2)nc(NCc2ccccc2)n1)c1cc2c([nH]c3ccccc32)c(-c2ccccc2)n1	> 100 µM
COc1ccc(-c2nc(C(=O)NCCNc3nc(NC(C)C)nc(NC(C)C)n3)cc3c2[nH]c2ccccc23)cc1	6.2 µM
CC(C)Nc1nc(NNC(=O)c2cc3c([nH]c4ccccc43)c(-c3ccccc3Cl)n2)nc(NC(C)C)n1	> 100 µM
COc1ccc(-c2nc(C(=O)NNc3nc(Cl)nc(Cl)n3)cc3c2[nH]c2ccccc23)cc1	> 100 µM

Tested on: Leishmania amazonensis
Experiment: Antileishmanial activity against axenic amastigote forms of Leishmania amazonensis after 72 hrs by XTT/PMS dye based spectrophotometric analysis
Assay type: functional, organism-based
Settings: not given
Summary of the method: as §1

Compound	IC50
O=C(NCCNc1nc(Cl)nc(Cl)n1)c1cc2c([nH]c3ccccc32)c(-c2cccc([N+](=O)[O-])c2)n1	1.1 µM
CC(C)Nc1nc(NNC(=O)c2cc3c([nH]c4ccccc43)c(-c3ccccc3)n2)nc(NC(C)C)n1	32.5 µM
COc1ccc(-c2nc(C(=O)NCCNc3nc(NC(C)C)nc(NC(C)C)n3)cc3c2[nH]c2ccccc23)cc1	1.2 µM

Tested on: not listed separately
Experiment: Cytotoxicity against mouse J774A1 cells assessed as reduction in cell viability after 48 hrs by MTT assay
Assay type: cell-based, J774.A1
Settings: not given
Summary of the method: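 J774-A1 macrophages in RPMI 1640 with 10% FBS, plated and left 24 h at 37 °C, 5% CO2. Supernatant then replaced by increasing compound concentrations for 48 h. After a PBS wash, MTT (2 mg/mL) was added for 4 h at 25 °C in the dark, formazan dissolved in DMSO, absorbance read at 570 nm. CC50 by regression versus negative control; at least three experiments.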

Compound	CC50 at 48 h
O=C(NCCNc1nc(Cl)nc(Cl)n1)c1cc2c([nH]c3ccccc32)c(-c2cccc([N+](=O)[O-])c2)n1	83.1 µM
CC(C)Nc1nc(NNC(=O)c2cc3c([nH]c4ccccc43)c(-c3ccc(F)cc3)n2)nc(NC(C)C)n1	50 µM
CC(C)Nc1nc(NNC(=O)c2cc3c([nH]c4ccccc43)c(-c3ccccc3)n2)nc(NC(C)C)n1	103 µM
COc1ccc(-c2nc(C(=O)NCCNc3nc(NC(C)C)nc(NC(C)C)n3)cc3c2[nH]c2ccccc23)cc1	146 µM

Tested on: not listed separately
Experiment: Selectivity index, ratio of CC50 for mouse J774A1 cells to IC50 for promastigote forms of Leishmania amazonensis
Assay type: toxicity
Settings: read-out: Ratio CC50/IC50
Summary of the method: (§2)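 Selectivity index calculated as CC50 in J774-A1 macrophages (48 h MTT) divided by IC50 for L. amazonensis promastigotes or axenic amastigotes (72 h XTT/PMS).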

Compound	selectivity ratio
O=C(NCCNc1nc(Cl)nc(Cl)n1)c1cc2c([nH]c3ccccc32)c(-c2cccc([N+](=O)[O-])c2)n1	16.3
CC(C)Nc1nc(NNC(=O)c2cc3c([nH]c4ccccc43)c(-c3ccc(F)cc3)n2)nc(NC(C)C)n1	1.2
CC(C)Nc1nc(NNC(=O)c2cc3c([nH]c4ccccc43)c(-c3ccccc3)n2)nc(NC(C)C)n1	2.6
COc1ccc(-c2nc(C(=O)NCCNc3nc(NC(C)C)nc(NC(C)C)n3)cc3c2[nH]c2ccccc23)cc1	23.5

Tested on: not listed separately
Experiment: Selectivity index, ratio of CC50 for mouse J774A1 cells to IC50 for axenic amastigote forms of Leishmania amazonensis
Assay type: toxicity
Settings: read-out: Ratio CC50/IC50
Summary of the method: as §2

Compound	selectivity ratio
O=C(NCCNc1nc(Cl)nc(Cl)n1)c1cc2c([nH]c3ccccc32)c(-c2cccc([N+](=O)[O-])c2)n1	75.5
CC(C)Nc1nc(NNC(=O)c2cc3c([nH]c4ccccc43)c(-c3ccccc3)n2)nc(NC(C)C)n1	3.16
COc1ccc(-c2nc(C(=O)NCCNc3nc(NC(C)C)nc(NC(C)C)n3)cc3c2[nH]c2ccccc23)cc1	121

Tested on: Leishmania amazonensis
Experiment: Induction of ultrastructural alteration in promastigote forms of Leishmania amazonensis assessed as ultrastructural alteration in mitochondrial membrane at 6.2 uM after 24 hrs by transmission electron microscopic analysis
Assay type: functional, organism-based
Settings: not given
Summary of the method: (§3)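 Promastigotes (1 x 10^6/mL) exposed to 6.2 μM for 24, 48 or 72 h at 25 °C alongside untreated controls. Fixed in 2.5% glutaraldehyde in 0.1 M cacodylate buffer. For TEM, post-fixed 1 h in 1% OsO4 with 0.8% potassium ferrocyanide in cacodylate buffer. For SEM, samples were gold-coated before viewing.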

Compound	Activity
COc1ccc(-c2nc(C(=O)NCCNc3nc(NC(C)C)nc(NC(C)C)n3)cc3c2[nH]c2ccccc23)cc1	Active

Tested on: Leishmania amazonensis
Experiment: Induction of ultrastructural alteration in promastigote forms of Leishmania amazonensis assessed as ultrastructural alteration in plasma membrane at 6.2 uM after 24 hrs by transmission electron microscopic analysis
Assay type: functional, organism-based
Settings: not given
Summary of the method: as §3

Compound	Activity
COc1ccc(-c2nc(C(=O)NCCNc3nc(NC(C)C)nc(NC(C)C)n3)cc3c2[nH]c2ccccc23)cc1	Active

Tested on: Leishmania amazonensis
Experiment: Induction of ultrastructural alteration in promastigote forms of Leishmania amazonensis assessed as formation of storage-lipid bodies at 6.2 uM after 48 hrs by transmission electron microscopic analysis
Assay type: functional, organism-based
Settings: not given
Summary of the method: as §3

Compound	Activity
COc1ccc(-c2nc(C(=O)NCCNc3nc(NC(C)C)nc(NC(C)C)n3)cc3c2[nH]c2ccccc23)cc1	Active

Tested on: Leishmania amazonensis
Experiment: Induction of ultrastructural alteration in promastigote forms of Leishmania amazonensis assessed as formation of mitochondrial swelling at 6.2 uM after 48 hrs by transmission electron microscopic analysis
Assay type: functional, organism-based
Settings: not given
Summary of the method: as §3

Compound	Activity
COc1ccc(-c2nc(C(=O)NCCNc3nc(NC(C)C)nc(NC(C)C)n3)cc3c2[nH]c2ccccc23)cc1	Active

Tested on: Leishmania amazonensis
Experiment: Induction of ultrastructural alteration in promastigote forms of Leishmania amazonensis assessed as alteration in plasma membrane at 6.2 uM after 48 hrs by transmission electron microscopic analysis
Assay type: functional, organism-based
Settings: not given
Summary of the method: as §3

Compound	Activity
COc1ccc(-c2nc(C(=O)NCCNc3nc(NC(C)C)nc(NC(C)C)n3)cc3c2[nH]c2ccccc23)cc1	Active

Tested on: Leishmania amazonensis
Experiment: Induction of ultrastructural alteration in promastigote forms of Leishmania amazonensis assessed as alteration in flagellar pocket with vacuoles at 6.2 uM after 72 hrs by transmission electron microscopic analysis
Assay type: functional, organism-based
Settings: not given
Summary of the method: as §3

Compound	Activity
COc1ccc(-c2nc(C(=O)NCCNc3nc(NC(C)C)nc(NC(C)C)n3)cc3c2[nH]c2ccccc23)cc1	Active

Tested on: Leishmania amazonensis
Experiment: Induction of ultrastructural alteration in promastigote forms of Leishmania amazonensis assessed as formation of mitochondrial swelling at 6.2 uM after 72 hrs by transmission electron microscopic analysis
Assay type: functional, organism-based
Settings: not given
Summary of the method: as §3

Compound	Activity
COc1ccc(-c2nc(C(=O)NCCNc3nc(NC(C)C)nc(NC(C)C)n3)cc3c2[nH]c2ccccc23)cc1	Active

Tested on: Leishmania amazonensis
Experiment: Induction of morphological alteration in promastigote forms of Leishmania amazonensis assessed as cell rounding at 6.2 uM after 24 to 72 hrs by scanning electron microscopic analysis
Assay type: functional, organism-based
Settings: not given
Summary of the method: as §3

Compound	Activity
COc1ccc(-c2nc(C(=O)NCCNc3nc(NC(C)C)nc(NC(C)C)n3)cc3c2[nH]c2ccccc23)cc1	Active

Tested on: Leishmania amazonensis
Experiment: Induction of morphological alteration in promastigote forms of Leishmania amazonensis assessed as reduction in cell volume at 6.2 uM after 24 to 72 hrs by scanning electron microscopic analysis
Assay type: functional, organism-based
Settings: not given
Summary of the method: as §3

Compound	Activity
COc1ccc(-c2nc(C(=O)NCCNc3nc(NC(C)C)nc(NC(C)C)n3)cc3c2[nH]c2ccccc23)cc1	Active

Tested on: Leishmania amazonensis
Experiment: Induction of ROS generation in promastigote forms of Leishmania amazonensis at IC50 after 24 hrs by H2DCFDA staining based spectrofluorometric analysis relative to control
Assay type: functional
Settings: not given

Compound	Activity
COc1ccc(-c2nc(C(=O)NCCNc3nc(NC(C)C)nc(NC(C)C)n3)cc3c2[nH]c2ccccc23)cc1	81.9%

Tested on: Leishmania amazonensis
Experiment: Induction of ROS generation in promastigote forms of Leishmania amazonensis at IC90 after 24 hrs by H2DCFDA staining based spectrofluorometric analysis relative to control
Assay type: functional
Settings: not given

Compound	Activity
COc1ccc(-c2nc(C(=O)NCCNc3nc(NC(C)C)nc(NC(C)C)n3)cc3c2[nH]c2ccccc23)cc1	184.8%

Tested on: Leishmania amazonensis
Experiment: Induction of lipid body storage in promastigote forms of Leishmania amazonensis at IC50 after 24 hrs by nile red staining based fluorescence assay relative to control
Assay type: functional
Settings: not given

Compound	Activity
COc1ccc(-c2nc(C(=O)NCCNc3nc(NC(C)C)nc(NC(C)C)n3)cc3c2[nH]c2ccccc23)cc1	9%

Tested on: Leishmania amazonensis
Experiment: Induction of lipid body storage in promastigote forms of Leishmania amazonensis at IC90 after 24 hrs by nile red staining based fluorescence assay relative to control
Assay type: functional
Settings: not given

Compound	Activity
COc1ccc(-c2nc(C(=O)NCCNc3nc(NC(C)C)nc(NC(C)C)n3)cc3c2[nH]c2ccccc23)cc1	428.6%

Tested on: Leishmania amazonensis
Experiment: Induction of ROS generation in promastigote forms of Leishmania amazonensis at IC50 to IC90 uM after 24 hrs in presence of NAC by H2DCFDA staining based spectrofluorometric analysis
Assay type: functional, organism-based
Settings: not given

Compound	Activity
COc1ccc(-c2nc(C(=O)NCCNc3nc(NC(C)C)nc(NC(C)C)n3)cc3c2[nH]c2ccccc23)cc1	Active
